Assay outcomes (PubChem BioAssay)
Rows were chosen to be rich in hits. Some 2.2% of all compounds tested hit in one or more screens of this group.
FGF22 binding – binders of human FGF22 protein, primary screen, FGF22 synaptogenesis inhibitor project, biophysical, thermal shift, single point; AID 651658, 2012; 340,000 compounds, 1.5% hits; activity (Tm shift, normalised), % at 9.99 µM; recombinant FGF22 thermal shift, SYPRO orange fluorescence; percent of sucrose octasulfate shift, DMSO zero; Fibroblast growth factor 22 (Homo sapiens), Q9HCT0;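 active = mean Tm shift, scaled 0 neutral to 100 positive control, at about 1.3% or above, every replicate too, limit read from the data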
NR2E3 ag-1 – NR2E3 agonists in two-hybrid cells, primary screen, cell-based, luminescence, CHO-S, Gal4-NCOR/VP16-NR2E3; Photoreceptor-specific nuclear receptor (Homo sapiens), Q9Y5X4; luciferase; inhibition of corepressor binding, % at 3.98 µM; 360,000 compounds, 0.35% hits;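 active = inhibition above the mean of all tested compounds plus 3 SD, cut at about 70% in these data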;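 also: 0% = DMSO with NR2E3 transfected cells and 100% = cells lacking NR2E3 construct; higher means lower luciferase signal from less NR2E3 corepressor binding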
Target sequence (Q9Y5X4 whole entry, looked up, the tested form may be a part): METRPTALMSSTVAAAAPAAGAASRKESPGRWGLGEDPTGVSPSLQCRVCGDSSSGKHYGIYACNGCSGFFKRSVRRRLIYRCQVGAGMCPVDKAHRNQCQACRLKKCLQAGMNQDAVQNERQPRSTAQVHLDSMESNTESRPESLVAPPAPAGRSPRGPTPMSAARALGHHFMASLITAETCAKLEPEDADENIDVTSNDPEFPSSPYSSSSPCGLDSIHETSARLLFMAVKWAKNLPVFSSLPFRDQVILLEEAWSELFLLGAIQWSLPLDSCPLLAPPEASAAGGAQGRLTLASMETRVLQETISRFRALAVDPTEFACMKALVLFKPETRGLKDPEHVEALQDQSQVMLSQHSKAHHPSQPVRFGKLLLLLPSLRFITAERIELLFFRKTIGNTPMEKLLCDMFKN
697 NFkB inh – inhibitors of PMA/ionomycin-induced NF-kB reporter, 697 cells, primary screen, B-cell NF-kB inhibitor project, cell-based, luminescence, uHTS; 697 B-cell NF-kB luciferase reporter, 16 h; inhibition, % at 4 µM; 330,000 compounds, 0.33% hits; in the data active = inhibition above about 35%
miR122 inh – miR-122 Renilla sensor signal increase in Huh7, primary screen, miR-122 inhibitor project, cell-based, single point, plate reader; Huh7 miR-122 Renilla luciferase sensor, 48 h; neutral wells = 0, positive control = 100; activation (reporter increase), % at 12.5 µM; 340,000 compounds, 0.3% hits;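 active = mean replicate activation score at least 90 and every replicate individually at or above 90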;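 also: higher luciferase means less miR-122 activity so hits act as miR-122 inhibitors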
NR2E3 ag-2 – inhibitors of NR2E3-RetCOR corepressor binding, primary screen, NR2E3 agonist project, biochemical, TR-FRET, GST-NR2E3, biotin-RetCOR. Photoreceptor-specific nuclear receptor (Homo sapiens), Q9Y5X4. 1536-well. inhibition of corepressor binding, % at 4.78 µM. 320,000 compounds, 0.12% hits. AID 2300, 2010;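 active = percent inhibition above the cutoff of mean plus 3 SD of all tested compounds, set per screening campaign, cut at about 20% in these data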;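 also: 0% = DMSO wells and 100% = biotin wells as full block of FRET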
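Material: NR2E3–RetCOR corepressor complex / Amount: 1.35 nM GST-NR2E3 / Medium: Tris pH 7.5 / Compound: single nominal compound dose of 4.8 µM / Incubation: 5 h at 4 °C / Technique: TR-FRET, Eu(K)-anti-GST donor, streptavidin-D2 acceptor, ex 340, em 617/671 nm / Read-out basis: percent loss of FRET ratio relative to control wells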
Jurkat NFkB inh – inhibitors of induced NF-kB luciferase reporter, primary screen, TCR NF-kB activation inhibitor project, cell-based, luminescence, uHTS | inhibition, % at 4 µM | Jurkat, PMA/ionomycin-induced NF-kB luciferase reporter | 330,000 compounds, 0.53% hits; in the data active = inhibition above about 50%
697 NFkB conf – PMA/ionomycin-induced NF-kB reporter inhibitors, 697 retest, confirmation, B-cell NF-kB inhibitor project, cell-based, luminescence, single concentration | inhibition, % at 4 µM | 2,000 compounds, 35% hits | 697 B-cell NF-kB luciferase, 16 h | shares compounds with 697 NFkB inh; in the data active = inhibition mostly above about 28%, no sharp cut-off; inactive = mostly below about 22%
Starred values were filed as active, the others as inactive; x = no result shown; [ ] = remark or other dose.

SMILES | FGF22 binding | NR2E3 ag-1 | 697 NFkB inh | miR122 inh | NR2E3 ag-2 | Jurkat NFkB inh | 697 NFkB conf
Cc1cc(C)c(C(=O)NC2CCCc3c2cnn3-c2cccc(C)c2C)o1 (centres undefined) | 0 | 27 | -276 | -2 | -8 | 20 | -23
Cc1ccc(S(=O)(=O)N(C)C[C@H]2OCCCC[C@@H](C)Oc3ccc(NC(=O)Cc4ccccc4)cc3C(=O)N([C@@H](C)CO)C[C@@H]2C)cc1 | x | x | x | -2[16.7 µM] | x | x | x
Cc1ccc(S(=O)(=O)/C(=C\N(C)C)c2cnc(Cl)s2)cc1 | 0 | 12 | 36* | x | 4 | 10 | 23
C[C@@H]1CN([C@H](C)CO)C(=O)c2cc(NC(=O)CCC(F)(F)F)ccc2O[C@H]1CN(C)C(=O)NC1CCCCC1 | 0 | x | x | 0[16.7 µM] | x | x | x
CN(C)S(=O)(=O)c1ccc(NC(=O)N2CCN(c3ccccc3)CC2)cc1 | x | -26 | 46* | -1 | 2 | -9 | 29*
O=C(NCc1ccccc1F)c1ccc2c(c1)OCO2 | x | -24 | 3 | -6 | 0 | -13 | x
CC(C)NC(=O)N(C)C[C@@H]1Oc2ccc(NC(=O)Nc3cccc4ccccc34)cc2CC(=O)N([C@H](C)CO)C[C@H]1C | x | x | x | -3[16.7 µM] | x | x | x
Cc1cc(-c2csc3nc[nH]c(=S)c23)cc(C)c1C | 0 | 32 | 35* | -6 | 1 | 2 | -22
COc1cccc(-c2ccc3n(c2=O)C[C@@H]2[C@@H](CO)[C@H](C(=O)N(C)C)[C@H]3N2Cc2cncnc2)c1 | 0 | x | x | 4[16.7 µM] | x | x | x
OCC#CCSc1nnc(-c2ccc(Br)cc2)o1 | x | -41 | -12 | -8 | 1 | 19 | x
CCOc1ccccc1NC(=O)C1CCC(CNc2c(N3CCCCC3)c(=O)c2=O)CC1 (centres undefined) | 0 | 16 | -29 | x | -1 | -12 | x
CCCC#Cc1ccc([C@H]2[C@H](CO)N3CCCCN(S(=O)(=O)c4ccccc4F)C[C@@H]23)cc1 | 0 | x | x | 0[16.7 µM] | x | x | x
COc1ccc(S(=O)(=O)N2CCOCC2)cc1NC(=O)C1CCCN1C(=O)c1cccs1 (centres undefined) | 0 | -8 | -10 | 19 | 3 | -7 | x
O=C(C[C@H]1CC[C@H]2[C@@H](COC[C@@H](O)CN2Cc2ccccc2F)O1)NC1CCC1 | 0 | x | x | 4[16.7 µM] | x | x | x
S=C(NCCSCc1ccc(Cl)cc1Cl)Nc1ccccc1 | x | 49 | 22 | 27 | 4 | 16 | x
CCCC(=O)N1C[C@@H]2[C@H](c3ccccc31)[C@H](CO)N2Cc1cocn1 | 0 | x | x | 14[16.7 µM] | x | x | x
CNC(=O)CSc1nc2nn(-c3ccccc3)c(=O)c-2c2n1CCCCC2 | 0 | -7 | 35* | 20 | 3 | -1 | 38*
COc1cc(C2C(C#N)=C(N)Oc3cc(N)ccc32)cc(OC)c1OC (centres undefined) | x | -8 | 39* | 82 | 2 | 45 | 45*
CC1CCN(c2ccc(C(=O)OCC(=O)NCCN3C(=O)CSC3=O)cc2[N+](=O)[O-])CC1 | 0 | -25 | 38* | x | -1 | 2 | 12
CC1(c2ccc([N+](=O)[O-])cc2)NC(=O)N(CC(=O)Nc2ccc(N3CCCCC3)cc2)C1=O (centres undefined) | 0 | 21 | -24 | x | 0 | -1 | x
Oc1ccc(C[C@@H]2CNCCN2CCC23CC4CC(CC(C4)C2)C3)cc1 | 0 | 11 | 37* | -1 | -4 | 12 | -3
CCOc1ccc(/C=C2/SC(=S)N(CCC(=O)Nc3ccc(C(=O)O)cc3)C2=O)cc1 | 0 | 2 | 77* | 2 | 0 | 4 | 77*
Cn1c(=N)n(CC(=O)c2ccc(Cl)c(Cl)c2)c2ccccc21 | 0 | -1 | -439 | x | -1 | -77 | -414
CC(C)CC#Cc1cnc2c(c1)C(=O)N([C@@H](C)CO)C[C@@H](C)[C@H](CN(C)C(=O)c1ccc3c(c1)OCO3)O2 | 0 | x | x | -4[16.7 µM] | x | x | x
